One data set concerns MCF7. Put plainly: Cytotoxicity against human MCF7 cells. The format is functional, cell-based.
Another data set concerns TK-10. Put plainly: Cytotoxicity against human TK10 cells. The format is functional, cell-based.
Data set [1] has as its system Rattus norvegicus. Put plainly: Induction glutathione-CYP1A1 in rat liver at 15 mg/kg, po qd by EROD assay.
For data set [2], the system named is Rattus norvegicus. Put plainly: Induction of quinone reductase activity in rat liver at 22.5 mg/kg, po qd. The format is functional. A digest of the protocol: (§1)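 Oral dosing for 15 days over 3 weeks, then liver QR read as loss of 600 nm absorbance of DCPIP (80 µM) with 0.2 mM NADH, 5 µM FAD, 25 mM Tris–HCl pH 7.4, 6% BSA, 0.01% Tween 20. Specific activity expressed as % change from basal-diet control, n = 5, means ± SE, Student's t-test.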

The test system of data set [3] is Rattus norvegicus. Put plainly: Induction glutathione-S-transferase activity in rat liver at 15 mg/kg, po qd.
A further data set concerns HT-29. Put plainly: Cytotoxicity against human HT-29 cells. The format is functional, cell-based.
The test system of data set [4] is Rattus norvegicus. Put plainly: Induction glutathione-CYP1A1 in rat liver at 15 mg/kg, po qd by EROD assay. The data set is classed as functional. A digest of the protocol: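 Rat liver CYP1A1 read as EROD activity: fluorescence increase from resorufin released from 7-ethoxyresorufin, in 100 mM phosphate buffer pH 7.6 with 250 µM NADPH. Oral dosing for 15 days over 3 weeks; change in specific activity expressed as % of basal-diet control, n = 5, means ± SE, Student's t-test.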

For data set [5], the system named is Rattus norvegicus. Put plainly: Induction of quinone reductase activity in rat liver at 15 mg/kg, po qd. The data set is classed as functional. A digest of the protocol:
as §1

For data set [6], the system named is Rattus norvegicus. Put plainly: Induction glutathione-S-transferase activity in rat liver at 15 mg/kg, po qd. The data set is classed as functional. A digest of the protocol:
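Hepatic GST after oral dosing for 15 days over 3 weeks. Substrates 1 mM CDNB and 1 mM reduced glutathione in 100 mM phosphate buffer pH 6.5; CDNB–GSH conjugate followed at 340 nm. Specific activity given as % change from basal-diet control, n = 5, means ± SE, Student's t-test.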

The nature of data set [7]: Mutagenic activity in Salmonella typhimurium TA98 assessed as […] increase in number of revertants at 8 ug/plate after 48 hrs by Ames test. Particulars: salmonella enterica subsp. enterica serovar typhimurium. The format is toxicity. In outline: (§2)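 TA98 pre-incubation Ames test without listed S9: 50 µL test solution, 500 µL 0.1 M phosphate pH 7.4 and 100 µL bacteria (2 × 10^9/mL), 60 min. Top agar with trace histidine/biotin, then 48 h at 37 °C and revertant count. Doses fall by thirds from the minimum toxic dose; DMSO and 4-NPD (20 µg/plate) controls; two independent experiments, means ± SD.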
In general terms: The Ames test uses bacterial strains that need an amino acid and regain growth without it when mutated back.

Data set [8] is described as follows: Mutagenic activity in Salmonella typhimurium TA98 assessed as […] increase in number of revertants at 3 ug/plate after 48 hrs by Ames test. The format is toxicity. Particulars: salmonella enterica subsp. enterica serovar typhimurium. In outline: as §2
Data set [9] is described as follows: Mutagenic activity in Salmonella typhimurium TA98 assessed as […] increase in number of revertants at 225 ug/plate after 48 hrs by Ames test. Particulars: salmonella enterica subsp. enterica serovar typhimurium. The data set is classed as toxicity. A digest of the protocol:
as §2

Data set [10] is described as follows: Mutagenic activity in Salmonella typhimurium TA98 assessed as […] increase in number of revertants at 25 ug/plate after 48 hrs by Ames test. The format is toxicity. Particulars: salmonella enterica subsp. enterica serovar typhimurium. In outline: as §2
Data set [11] can be described thus: Mutagenic activity in Salmonella typhimurium TA98 assessed as […] increase in number of revertants at 75 ug/plate after 48 hrs by Ames test. Conditions: salmonella enterica subsp. enterica serovar typhimurium. The format is toxicity. A digest of the protocol: as §2
The test system of data set [12] is Rattus norvegicus. Put plainly: Toxicity in Sprague-Dawley rat assessed as change in body weight at 10 mg/kg/day, po. Particulars: in vivo.
Data set [13] deals with Rattus norvegicus. Put plainly: Toxicity in Sprague-Dawley rat assessed as haemoglobin level at 10 mg/kg/day, po (RVb = 15.1 +/- 4.1 g/L). Conditions: in vivo.
Data set [14] relates to Rattus norvegicus. Put plainly: Toxicity in Sprague-Dawley rat assessed as glutamic-pyruvate level at 10 mg/kg/day, po (RVb = 22.8 +/-13.2 U/L). Particulars: in vivo.
In data set [15] the test system is Rattus norvegicus. Put plainly: Toxicity in Sprague-Dawley rat assessed as leucocyte level at 10 mg/kg/day, po. Particulars: in vivo.
Data set [16] concerns Rattus norvegicus. Put plainly: Toxicity in Sprague-Dawley rat assessed as glutamic-oxalate transaminase level at 10 mg/kg/day, po (RVb = 71.4 +/- 7.8 U/L). Conditions: in vivo.
Data set [17] concerns the target T1, Quinone oxidoreductase (Homo sapiens) (UniProt Q08257).
T1 sequence (whole entry): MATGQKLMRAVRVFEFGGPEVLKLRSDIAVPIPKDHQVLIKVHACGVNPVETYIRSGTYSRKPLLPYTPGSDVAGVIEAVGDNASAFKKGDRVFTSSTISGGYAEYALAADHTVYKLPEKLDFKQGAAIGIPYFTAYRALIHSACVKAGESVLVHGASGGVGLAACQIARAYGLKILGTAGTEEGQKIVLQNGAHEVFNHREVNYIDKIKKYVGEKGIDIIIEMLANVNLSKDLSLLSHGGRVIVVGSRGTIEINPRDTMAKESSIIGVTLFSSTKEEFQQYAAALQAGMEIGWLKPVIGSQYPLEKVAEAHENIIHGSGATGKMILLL
Put plainly: Induction of quinone reductase activity in human MCF7 cells. The data set is classed as cell-based. In outline:
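QR induction in MCF-7 tumour cells at 40 µM, a level chosen from a flavone dose–response; result given as ratio of QR specific activity, treated/control.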

For data set [18], the system named is Rattus norvegicus. Put plainly: Toxicity in Sprague-Dawley rat assessed as change in body weight at 250 mg/kg, po. Particulars: in vivo. The format is organism-based. On the set-up: dose 250 mg/kg, route oral. In outline: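 Healthy female Sprague–Dawley rats (about 200 g, 5–7 per group) given a single oral dose by intragastric syringe, suspended in saline/Tween 80 (4:1); vehicle-treated controls included. Daily weighing and observation for 3 days, then sacrifice with clinical biochemistry, haematology and organ histology.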

Where [19] appears, read: dose 15.0 mg/kg, in the assay text read “at 15.0 mg/kg” for “at 22.5 mg/kg”.

Among the data in ChEMBL document CHEMBL1250420, “Identification of chalcones as in vivo liver monofunctional phase II enzymes inducers” (Bioorg Med Chem, 2010) are Activity values, retold here.

The source made the active and inactive calls. The calls are words filed in the database; no cut-off is given here.

On to `O=C(/C=C/c1ccc2c(c1)OCO2)c1ccccc1O`, for which the outcome in the data set on MCF7, with TK-10 and in the data set on HT-29 was inactive. Moreover, the Activity is -50% with Rattus norvegicus [1], 30% in the data set on Rattus norvegicus [2] (setting [19]) and -20% in the data set on Rattus norvegicus [3].

For the molecule `O=C1CC(c2ccccc2Br)Oc2ccccc21` (stereo not given), the Activity came to 30% with Rattus norvegicus [4], 10% with Rattus norvegicus [5] and 10% in the data set with Rattus norvegicus [6]. Moreover, in the data set with MCF7, the result was Active. In addition, the outcome in the data set on TK-10 and with HT-29 was inactive.

`O=C(/C=C/c1cccs1)c1ccccc1O`: the Activity with Rattus norvegicus [4] was 20%; with Rattus norvegicus [5], 10%; in the data set on Rattus norvegicus [6], 10%; in data set [7], 16; in [8], 15; in data set [9], 14. Moreover, the Activity in data set [10] is recorded as 19; in data set [11], 13.

As for `O=c1cc(-c2ccccc2Br)oc2ccccc12`, the Activity result with Rattus norvegicus [12] is “Non-toxic”; in the data set on Rattus norvegicus [13], 9.6 g/L; in the data set with Rattus norvegicus [14], 45.4 U/L; in the data set on Rattus norvegicus [15], 4500 µL⁻¹; in the data set with Rattus norvegicus [16] it was 52.9 U/L. Besides, the result in the data set on MCF7 was Active. In addition, the result in the data set on TK-10 and in the data set on HT-29 was inactive.

For the molecule `O=C(/C=C/c1ccccc1)c1ccccc1O` [2'-HYDROXYCHALCONE], the outcome (in data set [17]; in the data set on MCF7; in the data set with TK-10; with HT-29) was Active. In addition, the Activity in the data set on Rattus norvegicus [4] is -60%; in the data set with Rattus norvegicus [13] it was 11.3 g/L; in the data set on Rattus norvegicus [5] it was 10%; in the data set on Rattus norvegicus [6], 30%; in data set [7] it was 16; with Rattus norvegicus [2] (dose 22.5 mg/kg) it was 10%. Also, the Activity entry with Rattus norvegicus [18] was “Non-toxic”; in the data set on Rattus norvegicus [15], 5200 µL⁻¹; in data set [8], 13; in data set [9] it was 14; in data set [10] it was 17; in data set [11] it was 20.

As to `O=C(/C=C/c1ccc(Cl)cc1)c1ccccc1O`, the result in the data set with MCF7 was inactive. Besides, the outcome in the data set on TK-10 and with HT-29 was Active. In addition, the results for the Activity with Rattus norvegicus [1], in the data set with Rattus norvegicus [2] (setting [19]) and in the data set on Rattus norvegicus [3] were -10%, 20% and -20%, respectively.

Regarding `COc1ccc(/C=C/C(=O)c2ccccc2O)cc1OC`, the Activity result in the data set on Rattus norvegicus [12] is “Non-toxic”; in the data set on Rattus norvegicus [13] it was 9.3 g/L; in the data set with Rattus norvegicus [14], 15 U/L; in the data set on Rattus norvegicus [2] (setting [19]), -20%; in the data set with Rattus norvegicus [15], 9600 µL⁻¹; with Rattus norvegicus [16], 62.1 U/L. Also, the result in the data set on MCF7 and in the data set with TK-10 was Active. In the data set with HT-29, the outcome was inactive.

Take `O=C(/C=C/c1ccccn1)c1ccccc1O`: the outcome (in data set [17]; in the data set on MCF7; in the data set on TK-10; in the data set on HT-29) was Active. Besides, the Activity with Rattus norvegicus [1] came to 10%; in data set [7], 17; with Rattus norvegicus [2] (setting [19]), 13%; in the data set on Rattus norvegicus [3], 20%; in data set [8] it was 13; in data set [9], 18. The Activity is on record as 16 in data set [10] and 17 in data set [11].

As for `O=c1cc(-c2ccc(Br)cc2)oc2ccccc12`, the Activity entry is “Non-toxic” with Rattus norvegicus [12] and 30% in the data set on Rattus norvegicus [5]. In addition, the outcome in the data set on MCF7, in the data set with TK-10 and in the data set on HT-29 was inactive.

Take `Nc1ccc(/C=C/C(=O)c2ccccc2O)cc1`: the result in the data set on MCF7, in the data set on TK-10 and with HT-29 was inactive. In addition, the Activity in the data set on Rattus norvegicus [2] (setting [19]) was 0%.

Consider `CSc1ccc(/C=C/C(=O)c2ccccc2)cc1`, for which the Activity with Rattus norvegicus [4] is listed as 750%; with Rattus norvegicus [5], 20%; in the data set with Rattus norvegicus [6], 30%. The outcome in the data set on MCF7 and with HT-29 was inactive. The result in the data set on TK-10 was Active.

`COc1ccc(/C=C/C(=O)c2ccccc2)cc1` [4-METHOXY CHALCONE]: the results for the Activity in the data set on Rattus norvegicus [4], with Rattus norvegicus [5] and with Rattus norvegicus [6] were -30%, 10% and -10%, respectively. Also, the outcome in the data set on MCF7 was inactive. In addition, the result in the data set on TK-10 and in the data set with HT-29 was Active.

Take `O=C(/C=C/c1ccc(Cl)cc1)c1ccccc1` [4-CHLORO CHALCONE]: the results for the Activity in the data set on Rattus norvegicus [4], in the data set with Rattus norvegicus [5] and in the data set with Rattus norvegicus [6] were 40%, 10% and -20%, respectively. Further, the result in the data set with MCF7 was inactive. The outcome in the data set with TK-10 and with HT-29 was Active.

With `COc1ccc(/C=C/C(=O)c2ccccc2O)cc1`, the Activity with Rattus norvegicus [13] is 12.3 g/L; with Rattus norvegicus [14], 13.2 U/L; in the data set on Rattus norvegicus [1] it was -40%; in the data set with Rattus norvegicus [2] (setting [19]), 60%; in the data set on Rattus norvegicus [18] it was “Non-toxic”; with Rattus norvegicus [15], 7300 µL⁻¹. In addition, the Activity with Rattus norvegicus [3] was -10%; in the data set with Rattus norvegicus [16], 52.2 U/L. The result in the data set with MCF7 and with TK-10 was Active. For the same molecule, the result with HT-29 was inactive.

Regarding `O=c1cc(-c2ccccc2)oc2ccccc12` [FLAVONE], the result in the data set with MCF7, in the data set with TK-10 and in the data set with HT-29 was inactive. Moreover, the Activity in the data set with Rattus norvegicus [5] was -30%.

In the case of `CN(C)c1ccc(/C=C/C(=O)c2ccccc2O)cc1`, the values for the Activity entry in the data set on Rattus norvegicus [12], with Rattus norvegicus [13] and in the data set with Rattus norvegicus [15] were “Non-toxic”, 11.5 g/L and 5500 µL⁻¹, respectively. Further, the result in the data set on MCF7, in the data set on TK-10 and in the data set with HT-29 was inactive.

In the case of `COc1ccc(C2CC(=O)c3ccccc3O2)cc1` (stereo not given), the Activity result was “Non-toxic” in the data set on Rattus norvegicus [12], 11.3 g/L in the data set with Rattus norvegicus [13] and 8600 µL⁻¹ in the data set on Rattus norvegicus [15]. Further, the outcome with MCF7 and in the data set with TK-10 was Active. Further, the outcome with HT-29 was inactive.
